From ChEMBL document CHEMBL5143722, “Antimicrobial Peptides against Multidrug-Resistant Pseudomonas aeruginosa Biofilm from Cystic Fibrosis Patients” (J Med Chem, 2022)
Activity calls are given as the source filed them.

Columns and labels:
[1] = system: Pseudomonas aeruginosa; assay: Induction of biofilm degradation of Pseudomonas aeruginosa clinical isolate 25 at sub MIC concentration incubated for 1 hr by crystal violet staining analysis; format: functional
In short: (§1)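 Bacteria at 1 × 10^6 CFU/mL in BM2 grown static at 37 °C for 24 h to form biofilm. Wells rinsed of unattached cells, then exposed for 1 h to serial peptide dilutions (1.56–50 μM). Washed, stained with 0.1% crystal violet, A590 read. Biomass given as % of untreated biofilm; no-bacteria wells as blanks. At least three biological repeats.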

[2] = system: Pseudomonas aeruginosa; assay: Induction of biofilm degradation of Pseudomonas aeruginosa clinical isolate 238 at sub MIC concentration incubated for 1 hr by crystal violet staining analysis; format: functional; in short: as §1
[3] = system: Pseudomonas aeruginosa; assay: Induction of biofilm degradation of Pseudomonas aeruginosa clinical isolate 251 at sub MIC concentration incubated for 1 hr by crystal violet staining analysis; format: functional; in short: as §1
[4] = system: Pseudomonas aeruginosa; assay: Induction of biofilm degradation of Pseudomonas aeruginosa clinical isolate 995 at sub MIC concentration incubated for 1 hr by crystal violet staining analysis; format: functional; in short: as §1
[5] = system: Pseudomonas aeruginosa; assay: Induction of biofilm degradation of Pseudomonas aeruginosa clinical isolate PAO1 at sub MIC concentration incubated for 1 hr by crystal violet staining analysis; format: functional; in short: as §1
[6] = system: Pseudomonas aeruginosa; assay: Antibiofilm activity against Pseudomonas aeruginosa clinical isolate 25 assessed as inhibition of biofilm formation at 1.56 uM incubated for 24 hrs by crystal violet staining based microtiter plate method; format: functional, organism-based
In short: (§2)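 Washed overnight cultures in BM2 medium at 1 × 10^6 CFU/mL with 2-fold serial peptide dilutions in a U-bottom 96-well plate. Incubated 24 h at 37 °C without agitation. Unattached cells washed off, then 0.1% crystal violet stain read at 590 nm. No-bacteria blanks. Biomass expressed as % of untreated biofilm. At least three biological repeats.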

[7] = system: Pseudomonas aeruginosa; assay: Antibiofilm activity against Pseudomonas aeruginosa clinical isolate 172 assessed as inhibition of biofilm formation at 1.56 uM incubated for 24 hrs by crystal violet staining based microtiter plate method; format: functional, organism-based; in short: as §2
[8] = system: Pseudomonas aeruginosa; assay: Antibiofilm activity against Pseudomonas aeruginosa clinical isolate 238 assessed as inhibition of biofilm formation at 1.56 uM incubated for 24 hrs by crystal violet staining based microtiter plate method; format: functional, organism-based; in short: as §2
[9] = system: Pseudomonas aeruginosa; assay: Antibiofilm activity against Pseudomonas aeruginosa clinical isolate 251 assessed as inhibition of biofilm formation at 1.56 uM incubated for 24 hrs by crystal violet staining based microtiter plate method; format: functional, organism-based; in short: as §2

CC(C)C[C@H](NC(=O)[C@H](CC(C)C)NC(=O)[C@H](CC(C)C)NC(=O)[C@H](CC(C)C)NC(=O)[C@H](CC(C)C)NC(=O)[C@H](CC(C)C)NC(=O)[C@H](CC(C)C)NC(=O)[C@H](CC(C)C)NC(=O)[C@H](CC(C)C)NC(=O)[C@H](CCCCN)NC(=O)[C@H](CCCCN)NC(=O)[C@@H](N)CCCCN)C(=O)N[C@@H](CCCCN)C(=O)N[C@@H](CCCCN)C(=O)N[C@@H](CCCCN)C(N)=O
active: Activity [1] | Activity [2] | Activity [3] | Activity [4] | Activity [5]

CC(C)C[C@H](NC(=O)[C@H](CC(C)C)NC(=O)[C@H](CCCCN)NC(=O)[C@H](CC(C)C)NC(=O)[C@H](CC(C)C)NC(=O)[C@H](CCCCN)NC(=O)[C@H](CCCCN)NC(=O)[C@H](CC(C)C)NC(=O)[C@H](CC(C)C)NC(=O)[C@H](CCCCN)NC(=O)[C@H](CCCCN)NC(=O)[C@H](CC(C)C)NC(=O)[C@H](CC(C)C)NC(=O)[C@H](CCCCN)NC(=O)[C@@H](N)CC(C)C)C(N)=O
active: inhibition [6] | inhibition [7] | inhibition [8] | inhibition [9]
